We go through two compounds from ChEMBL document CHEMBL2021854, “2-Aminopyrimidine based 4-aminoquinoline anti-plasmodial agents. Synthesis, biological activity, structure-activity relationship and mode of action studies” (Eur J Med Chem, 2012).

Data set [1] can be described thus: Inhibition of beta-hematin formation assessed as Ferriprotoporphyrin IX biomineralisation after 24 hrs. In kind it is functional. The method in brief:
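Hemin (0.5 mg/ml in DMSO) was mixed with 0.5 M sodium acetate pH 4.4 and compound, then incubated for 24 h at 37 °C. The pellet was washed with DMSO to remove unreacted hemin and dissolved in 0.1 N NaOH, with A405 read. Percent inhibition was taken versus solvent control, and IC50 by curve fitting.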

The test system of data set [2] is Plasmodium falciparum. Description: Ratio of chloroquine IC50 to compound IC50 for chloroquine-sensitive Plasmodium falciparum 3D7. In kind it is functional.
Data set [3] deals with Respiratory syncytial virus. Description: Antiviral activity against Respiratory syncytial virus infected in human HeLa cells assessed as inhibition of virus-induced cytopathogenicity after 4 days. In kind it is functional, organism-based. Conditions: 96 h. The method in brief: (§1)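 Confluent HEL, Vero or HeLa monolayers were inoculated with 100 CCID50 of virus in the presence of varying concentrations of compound. Cytopathicity was scored when it reached completion in untreated, virus-infected control cultures.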

Another data set relates to Sindbis virus. Put plainly: Antiviral activity against Sindbis virus infected in african green monkey Vero cells assessed as inhibition of virus-induced cytopathogenicity after 4 days. Type of data set: functional, organism-based. Conditions: 96 h. The essentials: as §1
On the technique in general: Cytopathic effects are the visible damage that an infection or toxin causes in cultured cells.

Data set [4] is described as follows: Cytotoxicity against MDCK cells assessed as minimum compound concentration required to causes microscopically detectable alteration of normal cell morphology. In kind it is cell-based, Canis lupus familiaris. Conditions: dog. The essentials:
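Confluent, non-proliferating cell cultures were exposed to the compounds. The endpoint was the minimum concentration producing a microscopically detectable alteration of normal cell morphology.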

The test system of data set [5] is Nucleic Acid. Put plainly: Binding affinity to Escherichia coli pUC18 DNA by spectrofluorometric analysis. In kind it is nucleic-acid assay. The essentials: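 Steady-state fluorescence titration at ambient temperature: compound held at 30 μM while DNA was varied (0.3–70 μM), working solutions diluted in methanol. Excitation 320 nm, emission 380 nm, slit 5 nm. Log K was calculated from quenching of the 380 nm emission.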

In a further data set the test system is Influenza A virus. Description: Antiviral activity against Influenza A virus H3N2 infected in MDCK cells assessed as inhibition of virus-induced cytopathogenicity after 4 days by colorimetric formazan-based MTS assay. In kind it is functional, organism-based. Conditions: 96 h.
In data set [6] the test system is Nucleic Acid. Description: Binding affinity to calf thymus DNA assessed as change in melting temperature. Type of data set: nucleic-acid assay. Conditions: Bos taurus. The essentials:
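CT DNA (151 μM NP) was heated with or without compound at a 5:1 DNA:drug ratio in 40% DMSO/TE buffer pH 7.4 with 0.5 mM NaCl. Absorbance at 260 nm was followed with a 0.5 °C/min ramp to obtain Tm.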

The next data set has as its system Human alphaherpesvirus 3. Put plainly: Antiviral activity against […] expressing thymidine kinase infected in HEL cells assessed as reduction of virus plaque formation after 4 days. Conditions: Human alphaherpesvirus 3, strain Oka vaccine, 96 h. Type of data set: functional, cell-based.
Data set [7] in a line: Inhibition of beta-hematin formation assessed as Ferriprotoporphyrin IX biomineralisation at 1 mg/ml after 24 hrs. Type of data set: functional. The method in brief:
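Hemin chloride (0.5 mg/ml in DMSO) mixed with 0.5 M sodium acetate buffer pH 4.4 and drug or solvent control, incubated 37 °C for 24 h. Pellet washed with DMSO to remove unreacted hemin, dissolved in 0.1 N NaOH, absorbance read at 405 nm; percent inhibition relative to control. Highest concentration tested 1 mg/ml.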

The test system of a further data set is HeLa. Description: Cytotoxicity against human HeLa cells assessed as cell viability by colorimetric formazan-based MTS assay.
Data set [8] deals with Plasmodium falciparum. Put plainly: Antiplasmodial activity chloroquine-resistant Plasmodium falciparum K1 infected in human A+ erythrocytes assessed as inhibition of [3H]-hypoxanthine incorporation after 24 hrs by scintillation counting. Type of data set: functional, organism-based.
The subject of a further data set is Human alphaherpesvirus 1. Description: Antiviral activity against HSV1 KOS infected in HEL cells assessed as inhibition of virus-induced cytopathogenicity after 4 days. To be noted: Human alphaherpesvirus 1, KOS, 96 h. Type of data set: functional, organism-based. The method in brief: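 Confluent HEL or HeLa monolayers infected with 100 CCID50 of virus in the presence of varying compound concentrations.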

Another data set concerns Felid alphaherpesvirus 1. Description: Antiviral activity against Feline herpesvirus infected in cat CRFK cells assessed as inhibition of virus-induced cytopathic effect after 4 days by colorimetric formazan-based MTS assay. Type of data set: functional, organism-based. To be noted: Felid alphaherpesvirus 1, CRFK, 96 h.
The next data set concerns Coxsackievirus B4. Put plainly: Antiviral activity against Coxsackie virus B4 infected in human HeLa cells assessed as inhibition of virus-induced cytopathogenicity after 4 days. In kind it is functional, organism-based. To be noted: Enterovirus B, 96 h. The method in brief:
as §1

For another data set, the system named is Influenza B virus. Description: Antiviral activity against Influenza B virus infected in MDCK cells assessed as inhibition of virus-induced cytopathogenicity after 4 days by colorimetric formazan-based MTS assay. Conditions: 96 h. Type of data set: functional, organism-based.
For data set [9], the system named is Plasmodium falciparum. Put plainly: Ratio of chloroquine IC50 to compound IC50 for chloroquine-sensitive Plasmodium falciparum K1. In kind it is functional.
For data set [10], the system named is Human immunodeficiency virus 2. Description: Antiviral activity against HIV2 infected in human CEM cells assessed as inhibition of virus-induced cytopathic effect after 4 days. Type of data set: functional, organism-based. Conditions: Human immunodeficiency virus 2, CCRF-CEM, 96 h. The essentials: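 CEM T-lymphocytes (~3 × 10^5 cells/ml) were infected with HIV-1 IIIB or HIV-2 ROD at ~100 CCID50, then immediately plated with a range of compound concentrations. Giant cell formation was scored microscopically after 4 days at 37 °C. Cytostatic activity was tested in parallel in uninfected CEM cells.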

A value given as a limit tells only on which side of the number the result lay.

What is called IC50 is the concentration that gives 50% inhibition. The inhibition is the relative decrease from the control value, in per cent. By EC50 is commonly meant the concentration at which the effect is half-maximal. Usually ΔTm stands for the shift of the melting midpoint relative to a reference. A word on the CC50: it is the concentration at which the toxic effect on the cells reaches its halfway point. Turning to `Cc1nc(NCCCCNc2ccnc3cc(Cl)ccc23)nc(-c2ccccc2[N+](=O)[O-])c1C(=O)OC(C)C`, the values for the half-maximal inhibitory concentration (IC50) (in [1]; in the data set with Plasmodium falciparum [8]) were 2 µM and 0.0036 µM, respectively. Further, the inhibition entry in [1] is “Dose-dependent effect”; in data set [7], 100%. Further, the “Ratio IC50” value with Plasmodium falciparum [2] and with Plasmodium falciparum [9] was 56 each time. Moreover, the EC50 in data set [3] is > 20 µM; in the data set with Sindbis virus it was > 20 µM; in the data set on Influenza A virus it was > 0.8 µM; in the data set with Human alphaherpesvirus 3, 4 µM; in the data set with Human alphaherpesvirus 1 it was > 4 µM; with Felid alphaherpesvirus 1, > 20 µM. Also, the half-maximal effective concentration (EC50) was > 20 µM in the data set with Coxsackievirus B4, > 0.8 µM in the data set with Influenza B virus and > 2 µM in [10]. Further, the MCC in [4] came to 4000 nM. The compound further yielded a log Ks in the data set on Nucleic Acid [5] of 5.27. In addition, the ΔTm with Nucleic Acid [6] was 2.5 °C. In the data set on HeLa, the 50% cytotoxic concentration (CC50) stood at 4.4 µM.
Consider `CCOC(=O)c1c(C)nc(NCCCCNc2ccnc3cc(Cl)ccc23)nc1-c1ccccc1`, for which the half-maximal effective concentration (EC50) in data set [3] is > 100 µM; with Sindbis virus, > 100 µM; with Influenza A virus, > 0.16 µM; in the data set with Human alphaherpesvirus 3 it was 4 µM; in the data set with Human alphaherpesvirus 1 it was > 100 µM; in the data set with Felid alphaherpesvirus 1, > 4 µM. In addition, the figures for the concentration for a half-maximal effect (EC50) (with Coxsackievirus B4; with Influenza B virus; in data set [10]) were > 100 µM, > 0.16 µM and > 2 µM, respectively. In addition, the MCC in data set [4] amounted to 800 nM. Further, the thermal shift (ΔTm) with Nucleic Acid [6] stood at 3 °C. For the same compound, the inhibition in data set [7] was found to be 100%. Moreover, the CC50 in the data set on HeLa came to 1.84 µM. In addition, the half-maximal inhibitory concentration (IC50) in the data set with Plasmodium falciparum [8] is 0.0261 µM.
